# According to ChEMBL document CHEMBL4725360, “Optimization of Acetazolamide-Based Scaffold as Potent Inhibitors of Vancomycin-Resistant Enterococcus” (J Med Chem, 2020):
# Active and inactive are the calls of the source. The calls are words filed in the database; no cut-off is given here.
# Experiments:
# [1] = system: Enterococcus faecium; assay: Antibacterial activity against Enterococcus faecium HM968 incubated for 18 to 20 hrs under aerobic condition by CLSI protocol based broth microdilution assay; assay type: functional; conditions: time hrs 18-20
# How it was run: (§1)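 Broth microdilution per CLSI. Strains grown aerobically overnight on trypticase soy agar at 37 °C. Inoculum set to 0.5 McFarland, diluted in trypticase soy broth to about 5 × 10⁵ CFU/mL. Agents serially diluted, plates incubated aerobically at 37 °C for 18–20 h. MIC is the lowest concentration with no visible growth. Compound stocks 10 mg/mL in DMSO.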
# [2] = system: Enterococcus faecium; assay: Antibacterial activity against Enterococcus faecium NR-28978 incubated for 18 to 20 hrs under aerobic condition by CLSI protocol based broth microdilution assay; assay type: functional; conditions: time hrs 18-20; how it was run: as §1
# [3] = system: Enterococcus faecium; assay: Antibacterial activity against Enterococcus faecium NR-31903 incubated for 18 to 20 hrs under aerobic condition by CLSI protocol based broth microdilution assay; assay type: functional; conditions: time hrs 18-20; how it was run: as §1
# [4] = system: Enterococcus faecium; assay: Antibacterial activity against Enterococcus faecium NR-32065 incubated for 18 to 20 hrs under aerobic condition by CLSI protocol based broth microdilution assay; assay type: functional; conditions: time hrs 18-20; how it was run: as §1
# [5] = system: Enterococcus faecium; assay: Antibacterial activity against Enterococcus faecium NR-31914 incubated for 18 to 20 hrs under aerobic condition by CLSI protocol based broth microdilution assay; assay type: functional; conditions: time hrs 18-20; how it was run: as §1
# [6] = system: Enterococcus faecium; assay: Antibacterial activity against Enterococcus faecium NR-31916 incubated for 18 to 20 hrs under aerobic condition by CLSI protocol based broth microdilution assay; assay type: functional; conditions: time hrs 18-20; how it was run: as §1
# [7] = system: Enterococcus faecium; assay: Antibacterial activity against Enterococcus faecium NR-32052 incubated for 18 to 20 hrs under aerobic condition by CLSI protocol based broth microdilution assay; assay type: functional; conditions: time hrs 18-20; how it was run: as §1
# [8] = system: Enterococcus faecium; assay: Antibacterial activity against Enterococcus faecium NR-31971 incubated for 18 to 20 hrs under aerobic condition by CLSI protocol based broth microdilution assay; assay type: functional; conditions: time hrs 18-20; how it was run: as §1
# [9] = system: Enterococcus faecalis; assay: Antibacterial activity against Enterococcus faecalis HM-335 incubated for 18 to 20 hrs under aerobic condition by CLSI protocol based broth microdilution assay; assay type: functional; conditions: time hrs 18-20; how it was run: as §1
# [10] = system: Enterococcus faecium; assay: Bacteriostatic activity against Enterococcus faecium ATCC 700221 assessed as reduction in bacterial burden at 5 times MIC preincubated for 24 hrs followed by replating on soya agar plates and measured after 16 hrs by time-kill assay; assay type: functional, organism-based
# How it was run: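 E. faecium ATCC 700221 overnight culture diluted in trypticase soy broth to 3.5 × 10⁶ CFU/mL. […] Samples taken at 2, 4, 6, 8, 12 and 24 h, diluted in PBS and plated on trypticase soy agar. Colonies counted after 16 h at 37 °C. Detection limit 100 CFU/mL. Two-way ANOVA with Dunnett's test.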
# [11] = system: Enterococcus faecium; assay: Antibacterial activity against Enterococcus faecium NR-31972 incubated for 18 to 20 hrs under aerobic condition by CLSI protocol based broth microdilution assay; assay type: functional; conditions: time hrs 18-20; how it was run: as §1
# [12] = system: Enterococcus faecium; assay: Antibacterial activity against Enterococcus faecium HM965 incubated for 18 to 20 hrs under aerobic condition by CLSI protocol based broth microdilution assay; assay type: functional; conditions: time hrs 18-20; how it was run: as §1
# [13] = system: Enterococcus faecalis; assay: Antibacterial activity against Enterococcus faecalis HM-334 incubated for 18 to 20 hrs under aerobic condition by CLSI protocol based broth microdilution assay; assay type: functional; conditions: time hrs 18-20; how it was run: as §1
# [14] = system: Enterococcus faecalis; assay: Antibacterial activity against Enterococcus faecalis NR-31975 incubated for 18 to 20 hrs under aerobic condition by CLSI protocol based broth microdilution assay; assay type: functional, organism-based; conditions: time hrs 18-20; how it was run: as §1
# [15] = system: Enterococcus faecalis; assay: Antibacterial activity against Enterococcus faecalis NR-31970 incubated for 18 to 20 hrs under aerobic condition by CLSI protocol based broth microdilution assay; assay type: functional, organism-based; conditions: time hrs 18-20; how it was run: as §1
# [16] = system: Caco-2; assay: Cytotoxicity against human Caco2 cells at 128 ug/ml incubated for 2 hrs by MTS assay; assay type: cell-based; conditions: caco-2, 2 h, dose 128 µg/ml
# How it was run: (§2)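 Caco-2 cells maintained in DMEM with 10% FBS, non-essential amino acids and penicillin-streptomycin at 37 °C, 5% CO₂. Compound exposure for 2 h in serum-free medium at several concentrations; DMSO-matched controls. Viability expressed relative to DMSO controls (mean ± SD), and CC₅₀ derived.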
# [17] = Cytotoxicity against human Caco2 cells incubated for 2 hrs by MTS assay; assay type: cell-based; conditions: Caco-2 cells; how it was run: as §2
# [18] = system: Enterococcus faecium; assay: Inhibition of carbonic anhydrase in Enterococcus faecium ATCC 700221 assessed as antibacterial activity incubated for 18 to 20 hrs in presence of ambient air by CLSI protocol based broth microdilution assay; conditions: time hrs 18-20
# How it was run: (§3)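 CLSI broth microdilution: inoculum about 5 × 10⁵ CFU/mL in trypticase soy broth with serial dilutions of agents. Paired plates incubated at 37 °C for 18–20 h, one set in ambient air ("normal"), the other under 5% CO₂. MIC is the lowest concentration completely inhibiting visible growth.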
# [19] = system: Enterococcus faecium; assay: Inhibition of carbonic anhydrase in Enterococcus faecium ATCC 700221 assessed as antibacterial activity incubated for 18 to 20 hrs in presence of 5% CO2 by CLSI protocol based broth microdilution assay; conditions: time hrs 18-20; how it was run: as §3
# [20] = system: Enterococcus faecium; assay: Inhibition of carbonic anhydrase in Enterococcus faecium NR-31971 assessed as antibacterial activity incubated for 18 to 20 hrs in presence of ambient air by CLSI protocol based broth microdilution assay; conditions: time hrs 18-20; how it was run: as §3
# [21] = system: Enterococcus faecium; assay: Inhibition of carbonic anhydrase in Enterococcus faecium NR-31972 assessed as antibacterial activity incubated for 18 to 20 hrs in presence of ambient air by CLSI protocol based broth microdilution assay; conditions: time hrs 18-20; how it was run: as §3
# [22] = system: Enterococcus faecium; assay: Inhibition of carbonic anhydrase in Enterococcus faecium HM-965 assessed as antibacterial activity incubated for 18 to 20 hrs in presence of ambient air by CLSI protocol based broth microdilution assay; conditions: time hrs 18-20; how it was run: as §3
# [23] = system: Enterococcus faecalis; assay: Inhibition of carbonic anhydrase in Enterococcus faecalis HM-334 assessed as antibacterial activity incubated for 18 to 20 hrs in presence of ambient air by CLSI protocol based broth microdilution assay; conditions: time hrs 18-20; how it was run: as §3
# [24] = system: Enterococcus faecium; assay: Inhibition of carbonic anhydrase in Enterococcus faecium NR-31971 assessed as antibacterial activity incubated for 18 to 20 hrs in presence of 5% CO2 by CLSI protocol based broth microdilution assay; conditions: time hrs 18-20; how it was run: as §3
# [25] = system: Enterococcus faecium; assay: Inhibition of carbonic anhydrase in Enterococcus faecium NR-31972 assessed as antibacterial activity incubated for 18 to 20 hrs in presence of 5% CO2 by CLSI protocol based broth microdilution assay; conditions: time hrs 18-20; how it was run: as §3
# [26] = system: Enterococcus faecium; assay: Inhibition of carbonic anhydrase in Enterococcus faecium HM-965 assessed as antibacterial activity incubated for 18 to 20 hrs in presence of 5% CO2 by CLSI protocol based broth microdilution assay; conditions: time hrs 18-20; how it was run: as §3
# [27] = system: Enterococcus faecalis; assay: Inhibition of carbonic anhydrase in Enterococcus faecalis HM-334 assessed as antibacterial activity incubated for 18 to 20 hrs in presence of 5% CO2 by CLSI protocol based broth microdilution assay; conditions: time hrs 18-20; how it was run: as §3
# [28] = system: Enterococcus faecium; assay: Antibacterial activity against Enterococcus faecium ATCC 700221 by CLSI protocol based assay; assay type: functional; how it was run: as §1
smiles,measurement,setting,value
CC(=O)NC[C@H]1CN(c2ccc(N3CCOCC3)c(F)c2)C(=O)O1 [LINEZOLID],MIC,[1],0.5 µg/mL
same,MIC,[2],1 µg/mL
same,MIC,[3],1 µg/mL
same,MIC,[4],0.25 µg/mL
same,MIC,[5],1 µg/mL
same,MIC,[6],1 µg/mL
same,MIC,[7],0.5 µg/mL
same,MIC,[8],1 µg/mL
same,MIC,[9],0.5 µg/mL
same,Activity,[10],Active
same,MIC,[11],0.5 µg/mL
NS(=O)(=O)c1nnc(NC(=O)CCC2CCCC2)s1,MIC,[12],0.06 µg/mL
same,MIC,[1],0.06 µg/mL
same,MIC,[2],0.125 µg/mL
same,MIC,[3],0.03 µg/mL
same,MIC,[4],0.06 µg/mL
same,MIC,[5],0.06 µg/mL
same,MIC,[6],0.03 µg/mL
same,MIC,[7],0.06 µg/mL
same,MIC,[8],0.03 µg/mL
same,MIC,[9],0.06 µg/mL
same,MIC,[13],0.015 µg/mL
same,Activity,[14],Active
same,Activity,[15],Active
same,Activity,[16],Non-Toxic
same,CC50 at 2 h,[17],> 128 µg/mL
same,inhibition,[18],Active
same,inhibition,[19],inactive
same,MIC,[11],0.03 µg/mL
NS(=O)(=O)c1nnc(NC(=O)CC2CCCCC2)s1,MIC,[2],0.125 µg/mL
same,MIC,[3],0.125 µg/mL
same,MIC,[6],0.125 µg/mL
same,MIC,[20],0.03 µg/mL
same,Activity,[14],Active
same,Activity,[15],Active
same,Activity,[16],Non-Toxic
same,CC50 at 2 h,[17],> 128 µg/mL
same,MIC,[21],0.06 µg/mL
same,MIC,[22],0.06 µg/mL
same,MIC,[23],0.03 µg/mL
same,MIC,[18],0.06 µg/mL
same,MIC,[24],> 64 µg/mL
same,MIC,[25],> 64 µg/mL
same,MIC,[26],> 64 µg/mL
same,MIC,[27],> 64 µg/mL
same,MIC,[19],> 64 µg/mL
CCOc1ccc2nc(S(N)(=O)=O)sc2c1 [ETHOXZOLAMIDE],MIC,[28],1 µg/mL
